Measured values from ChEMBL document CHEMBL4270661 (Bioorg Med Chem, 2018).
Activity calls are given as the source filed them. The rule behind the calls is not given here.

Tests used:
[1] = Induction of microtubule depolymerization in rat A10 cells assessed as cellular microtubule loss incubated for 18 hrs by DAPI staining-based indirect immunofluorescence assay; type: cell-based; conditions: A10, 18 h
[2] = system: MDA-MB-435; assay: Antiproliferative activity against human MDA-MB-435 cells after 48 hrs by sulforhodamine B assay; type: functional, cell-based; conditions: MDA-MB-435, 48 h
Summary of the method: (§1)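 SRB assay: cells plated at set densities, left 24 h to attach and grow, then exposed in triplicate wells to a concentration range for 48 h (DMSO vehicle). Cells fixed, protein stained with SRB. Cells kept at 37 °C, 5% CO2.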

[3] = molecular target: T1, Tubulin (Homo sapiens) (UniProt P68371+Q9H4B7+P0DPH7+P68366+Q13509+Q71U36+P04350+Q3ZCM7+P07437+P68363+Q9BQE3+Q6PEY2+Q13885+Q9BVA1+Q9BUF5); assay: Inhibition of [3H]-colchicine binding to tubulin (unknown origin) at 5 uM relative to control; type: protein-complex assay
[4] = molecular target: T1, Tubulin (Homo sapiens); assay: Inhibition of [3H]-colchicine binding to tubulin (unknown origin) at 0.5 uM relative to control; type: protein-complex assay
[5] = system: HeLa; assay: Antiproliferative activity against human HeLa cells after 48 hrs by sulforhodamine B assay; type: functional, cell-based; summary of the method: as §1
[6] = system: HeLa; assay: Antiproliferative activity against human HeLa cells expressing wild type beta3 tubulin after 48 hrs by sulforhodamine B assay; type: functional, cell-based; summary of the method: as §1
[7] = Resistance index, ratio of IC50 for human HeLa cells expressing wild type beta3 tubulin to IC50 for human HeLa cells; type: functional
Summary of the method: (§2)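 Relative resistance (Rr): IC50 in resistant line divided by IC50 in isogenic parental line, from 48 h SRB assays (HeLa WT βIII vs HeLa; SK-OV-3/MDR-1-6/6 vs SK-OV-3).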

[8] = system: SK-OV-3; assay: Antiproliferative activity against human SKOV3 cells after 48 hrs by sulforhodamine B assay; type: functional, cell-based; conditions: SK-OV-3, 48 h; summary of the method: as §1
[9] = Antiproliferative activity against human SKOV3-MDR1-M6/6 cells after 48 hrs by sulforhodamine B assay; type: functional; conditions: SKOV3-MDR1-M6/6, 48 h; summary of the method: as §1
[10] = Resistance index, ratio of IC50 for human SKOV3-MDR1-M6/6 cells to IC50 for human SKOV3 cells; type: functional; summary of the method: as §2
[11] = system: MDA-MB-231; assay: Antitumor activity against human MDA-MB-231 cells xenografted in athymic Foxn1nu/Foxn1nu mouse assessed as tumor growth inhibition at 10 mg/kg, ip, administered on day 1,2,3,8,9 and 10; type: functional, organism-based
[12] = system: NCI/ADR-RES; conditions: Homo sapiens, 10 mg/kg
[13] = system: MDA-MB-435; assay: Antitumor activity against human MDA-MB-435 cells xenografted in athymic Foxn1nu/Foxn1nu mouse assessed as tumor growth inhibition at 75 mg/kg, ip, administered on day 1,2,3,4 and 9; type: functional, organism-based
Summary of the method: (§3)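 Female athymic nude mice, 6 weeks old, bilateral flank implants of MDA-MB-435 tumor fragments. Grouped at ~200 mm³ (5 mice, 10 tumors per group), randomized. 75 mg/kg ip per dose, stock in ethanol or water diluted in PBS (<5% solvent), vs untreated controls. Caliper volume (width × length × height), tumor mass at trial end (day 15), mean ± SEM.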

[14] = system: Mus musculus; assay: Toxicity in athymic Foxn1nu/Foxn1nu mouse xenografted with human MDA-MB-435 cells assessed as body weight loss at 75 mg/kg, ip, administered on day 1,2,3,4 and 9; type: organism-based; conditions: in vivo
Summary of the method: (§4)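 Female athymic nude mice bearing bilateral MDA-MB-435 flank tumors, 10 tumors per group, given 75 mg/kg ip (PBS, <5% solvent). Individual body weights tracked through the trial as percent change, mean ± SEM, vs untreated controls.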

[15] = system: Mus musculus; assay: Toxicity in athymic Foxn1nu/Foxn1nu mouse xenografted with human MDA-MB-435 cells assessed as occurence of neurological side effects at 75 mg/kg, ip, administered on day 1,2,3,4 and 9; type: organism-based; conditions: in vivo
[16] = system: MDA-MB-435; assay: Antitumor activity against human MDA-MB-435 cells xenografted in athymic Foxn1nu/Foxn1nu mouse assessed as tumor growth inhibition at 75 mg/kg, ip, administered on day 1,2,3,4,7,9 and 11; type: functional, organism-based; summary of the method: as §3
[17] = system: Mus musculus; assay: Toxicity in athymic Foxn1nu/Foxn1nu mouse xenografted with human MDA-MB-435 cells assessed as body weight loss at 75 mg/kg, ip, administered on day 1,2,3,4,7,9 and 11; type: organism-based; conditions: in vivo; summary of the method: as §4
[18] = system: Mus musculus; assay: Toxicity in athymic Foxn1nu/Foxn1nu mouse xenografted with human MDA-MB-435 cells assessed as occurence of neurological side effects at 75 mg/kg, ip, administered on day 1,2,3,4,7,9 and 11; type: organism-based; conditions: in vivo
[19] = system: MDA-MB-231; assay: Antitumor activity against human MDA-MB-231 cells xenografted in athymic Foxn1nu/Foxn1nu mouse assessed as tumor growth inhibition at 75 mg/kg, ip, administered on day 1,2,3,8,9 and 10; type: functional, organism-based
[20] = system: NCI/ADR-RES; assay: Antitumor activity against p-gp expressing human NCI/ADR-RES cells xenografted in athymic Foxn1nu/Foxn1nu mouse assessed as tumor growth inhibition at 75 mg/kg, ip administered on day 1,3 and 5 measured on day 9; type: functional, organism-based
Summary of the method: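 Female athymic nude mice, bilateral flank NCI/ADR-RES (Pgp-expressing) tumor transplants, 8-9 tumors per group. […] Caliper tumor volume, mean ± SEM, compared on day 9 when the trial was stopped.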

EC50 [1] [nM] | IC50 [2] [nM] | inhibition [3] [%] | inhibition [4] [%] | IC50 [5] [nM] | IC50 [6] [nM] | IC50 [8] [nM] | SMILES | Ratio IC50 [7] | IC50 [9] [nM] | Ratio IC50 [10] | also measured
55 | 39 | 95 | 67 | 26 | 23 | 26 | COc1ccc(N(C)c2nc(C)nc3ccn(CC(C)C)c23)cc1.Cl | 0.9 | 25 | 1 | 
> 10000 |  | 0 |  |  |  |  | COc1ccc(Nc2nc(C)nc3cc[nH]c23)c(OC)c1 |  |  |  | 
42 | 21 | 92 | 60 | 32 | 20 | 31 | COc1ccc(N(C)c2nc(C)nc3ccn(C(C)C)c23)cc1.Cl | 0.6 | 58 | 1.9 | 
 |  |  |  |  |  | 5 | CC(=O)O[C@H]1C(=O)[C@@]2(C)[C@H]([C@H](OC(=O)c3ccccc3)[C@]3(O)C[C@H](OC(=O)[C@H](O)[C@@H](NC(=O)c4ccccc4)c4ccccc4)C(C)=C1C3(C)C)[C@]1(OC(C)=O)CO[C@@H]1C[C@@H]2O [PACLITAXEL] |  |  |  | TGI [11]: Active; TGI [12]: inactive
> 10000 |  | 4.2 |  |  |  |  | COc1ccc(Nc2nc(C)nc3ccn(C)c23)cc1 |  |  |  | 
1200 |  | 60 |  |  |  |  | COc1ccc(N(C)c2nc(C)nc3cc[nH]c23)cc1 |  |  |  | 
39 | 21 | 98 | 72 | 27 | 33 | 30 | COc1ccc2c(c1)CCCN2c1nc(C)nc2ccn(C)c12.Cl | 1.2 | 31.5 | 1.1 | 
230 |  | 70 |  |  |  |  | COc1ccc2c(c1)CCCN2c1nc(C)nc2cc[nH]c12 |  |  |  | 
7.4 | 4.3 | 99 | 79 | 5 | 4.3 | 5.2 | COc1ccc(N(C)c2nc(C)nc3ccn(C)c23)cc1.Cl | 0.9 | 6 | 1.2 | TGI [13]: Active; Activity [14]: Non-Toxic; Activity [15]: Toxic
20 | 9 | 97 | 86 | 5.9 | 5.1 | 5 | CCCn1ccc2nc(C)nc(N(C)c3ccc(OC)cc3)c21.Cl | 0.9 | 7 | 1.4 | TGI [16]: Active; Activity [17]: Non-Toxic; Activity [18]: Non-Toxic; TGI [19]: Active; TGI [20]: Active
> 10000 |  | 5.8 |  |  |  |  | COc1ccc(Nc2nc(C)nc3cc[nH]c23)cc1 |  |  |  | 
> 10000 |  | 14 |  |  |  |  | COc1ccc(Nc2nc(C)nc3ccn(C)c23)c(OC)c1 |  |  |  | 
32 | 27 | 96 | 82 | 14 | 10 | 13 | CCCCn1ccc2nc(C)nc(N(C)c3ccc(OC)cc3)c21.Cl | 0.7 | 15 | 1.2 | 
28 | 10.8 | 96 | 79 | 17 | 14 | 17 | CCn1ccc2nc(C)nc(N(C)c3ccc(OC)cc3)c21 | 0.8 | 19.3 | 1.1 | 

SMILES | EC50 [1] [nM] | IC50 [2] [nM] | inhibition [3] [%] | inhibition [4] [%] | IC50 [5] [nM] | IC50 [6] [nM] | IC50 [8] [nM] | Ratio IC50 [7] | IC50 [9] [nM] | Ratio IC50 [10] | also measured
COc1ccc(/C=C\c2cc(OC)c(OC)c(OC)c2)cc1O [COMBRETASTATIN A4] | 9.8 |  |  |  |  |  |  |  | 7 |  | 
